Assay results as given in the EternaBench riboswitch data.

Test system: MS2 coat protein
Assay: apparent Kd, MS2 coat protein; higher = weaker binding; RNA-MaP array; FMN 200 µM where present
Outline: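 Apparent Kd: the median of filtered binding-curve fits from single clusters. Designs were transcribed on Illumina sequencing-chip clusters by stalled E. coli RNA polymerase and titrated with SNAP-549-labelled MS2 coat protein from 0.7 or 1.5 nM, doubling to 3 µM, in 100 mM Tris-HCl pH 7.5, 80 mM KCl, 4 mM MgCl2, BSA, DTT, yeast tRNA and Tween-20. Each series ran without and then with constant ligand, and green signal was normalised to red-channel RNA signal and control-cluster median Fmax.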

[1] = designed as: ON switch for flavin mononucleotide, no ligand
[2] = ligand present: flavin mononucleotide, designed as: ON switch for flavin mononucleotide
[3] = designed as: OFF switch for flavin mononucleotide, no ligand
[4] = ligand present: flavin mononucleotide, designed as: OFF switch for flavin mononucleotide

| Sequence | apparent Kd [1] [nM] | apparent Kd [2] [nM] | apparent Kd [3] [nM] | apparent Kd [4] [nM] |
| --- | --- | --- | --- | --- |
| ACGUUAAUUCGAGGAUAUCGGUGAUAUAAUUUACGAGAAGGCGAUAAUUGUGAUAAACUUAUAGACAUGAGGAUCACCCAUGUA | 42.6 | 39.2 | – | – |
| AAUGGGCAGCAGAAGGCAUGUCAAUGGACAUGAGGAUCACCCAUGUAGUAUAGCCGAAAGGCACAUGAGGAUAUGCUGCCCUAA | 47.2 | 6.74 | – | – |
| ACCUGGACCACAGGAUAUCCCAAUGUUUUACAGGGAGAAGGGUGAGAGUAUGACAUGAGGAUCACCCAUGUUGUCCAGGCGGAA | 442 | 191 | – | – |
| UAUAUAUAGUAAGGAUAUGUAAUUCUUUUAUAAACAGAAGGUACUGACAUGAGGAUCACCCAUGUUUUAGUGUGGGCAUGUAGA | – | – | 66.3 | 81.9 |
| AAUUAUUUAUGAGGAUAUUGUGGUGAAACACCACAAGAAGGCAUGAUACACAUGAGGAUCACCCAUGUGAGCCUUAUGCAUAUA | – | – | 20.3 | 115 |
| CGAAACUACGAGAAGGACAUGUGGUCCUUCAGUUACAUGAGGAUCACCCAUGUAGGAUAUCGUAGUUUCAGGAUCGUGAGAUCG | – | – | 45 | 19.4 |
| UUGGACGUCGUAGGAUAUGUAGGAUAUUCCUACAUGAGGAUCACCCAUGUUGACAUGGAAGAAGGAGAGAAGGACGAUGUCCAU | 308 | 354 | – | – |
| AAGCGAGGGACAGGAUAUGCAGCGAAACUCGCCGCAGAAGGGUCGACAUGAGGAUCACCCAUGUCCUUACGCUCCAAGUAGUGG | 232 | 299 | – | – |
| AAGUCUGGACGAGGAUAUCAGCUGUAACUGGCGUCGACAUGAGGAUCACCCAUGUUGCUAUAGGGUGAGAAGGCGUUUGGGCAA | 47.7 | 28.8 | – | – |
| UCAUUUAUUACAGGAUAUGUUAGUAUUCAGUUGUUUGGUUAUUACUUAUUUACAGAAGGGUAGAACAUGAGGAUCACCCAUGUA | 407 | 329 | – | – |
| ACUUAUGAAGGAUAUACUGGCGACAUGCGCUCAACACGCGCACAUGAGGAUCACCCAUGUAGAAGGUCAAACAU | – | – | 27.5 | 45.5 |
| UUAUGAUAGAUAGGAUAUACUAUGGUUUAAGAAGUAGAAGGAUCAAUUGGGAAAUGUACAUGAGGAUCACCCAUGUUAUAGGUU | 37.1 | 33.7 | – | – |
| UGUCGGAGCAGAGGAUAUUACAUGAGGAUCACCCAUGUAUGAACCAAUAGCUGGAAACAGCAAUAUAAGAAGGCUGCUCCGACA | – | – | 5.59 | 5.48 |
| AAAAAAAAAAGGCAGGAUAUCCAAAAAAAAACAUGAGGAUCACCCAUGUAAAAAAAAAAAAAGUGGGAGAAGGGCCAAAAAAAAAA | 45.3 | 15.6 | – | – |
| AACCGACAUGAGGAUCACCCAUGUAAGGAUAUCCACGGACAACGCCAUAGUUGCCGGCGGAGAAGGUGCGUGGU | – | – | 26 | 46 |
| CUGCGGUAGGAGAAGGACGGCGGGUUAUUUUCGUACAUGAGGAUCACCCAUGUAGGAUAUCCUACCUCAGGCGGCCUACUACAG | – | – | 19.9 | 30 |
| AUUAAACAUGAGGAUCACCCAUGUCAACAAAGUCGAGGAUAUGGGCAAAUAAAAUAAGUACCAGAAGGCGAAUAAU | 113 | 24.2 | – | – |
| UCCCUAGAAGUAAGGAUAUGUCGAUGGCCAAUUCGAUAGAAGGUACAUGAGGAUCACCCAUGUGACCUACUGGG | – | – | 15.7 | 23.7 |
| GCCAGGAUGUGAGGAUAUGCUGAGGAUAACUCAGCAGAAGGCACAUGAGGAUCACCCAUGUAAACUUAUCAUAAAUACCCUGGC | – | – | 14.3 | 21.2 |
| GGGUACAUGGGAGGAUAUCCUCAAGAGACAUGAGGAUCACCCAUGUAUUAUAUGCCUCAUGGCAUGGAGAAGGCCCAUGUACCG | 188 | 160 | – | – |
| UCGUAUACACAAGGAUAUCGAUGGCUUGUAGAUCCUACAUGAGGAUCACCCAUGUUUUUAUAUUGUGAGAAGGUGUAGUGUCUU | 1170 | 1910 | – | – |

| Sequence | apparent Kd [1] [nM] | apparent Kd [2] [nM] | apparent Kd [3] [nM] | apparent Kd [4] [nM] |
| --- | --- | --- | --- | --- |
| CAGGUGUUAGGAUAUCGGAGGUUGAGGCAGACGGGAAUAUUCGAGAAGGAACAUGAGGAUCACCCAUGUAGUAG | – | – | 22.8 | 24.8 |
| UAUCGUGUUCGAGGAUAUGAAACUAGGCCGGGCACUGUAUACCCGCCUGUCUCAGAAGGCGGACAUGAGGAUCACCCAUGUAAA | – | – | 202 | 17.4 |
| CUGAUGUUAGGAUAUCAGGUUGCGCGCGAAGGCACGCAGCAUGAGAAGGAACAUGAGGAUCACCCAUGUGACGA | – | – | 40.6 | 132 |
| GGUCGUCACAUUAACAUGAGGAUCACCCAUGUCAAAAGACAUGAGGAUAUGCAUAAUAAUAUAAAGCAGAAGGCAUGGACGACC | 240 | 14.4 | – | – |
| AAUCGUAGAACGAUCACUACCAGUCAGGAUAUACAUGAGGAUCACCCAUGUCGUGUCGACAGCAUGUAGAAGGGACGGUUAUAU | – | – | 27.1 | 66 |
| UUAACUCAUGUAGGAUAUGCAUGGCGAAGCUACGCAGAAGGACAUGAGGAUCACCCAUGUUCUAGCUACCGAGUUCGGUGGCAA | – | – | 92 | 272 |
| UCAUUUCAGUAAGGAUAUUAAUUCAUGACGAUACAUGAGGAUCACCCAUGUUAAGAAGGUACUAAUACAAAUAAUGCAUUGUUC | – | – | 12.4 | 11.2 |
| CGCAGGAUACAGAAGGAGUUAUUGAGAGGUUUACUAGGAUAUGUUCACAUGAGGAUCACCCAUGUCGUAUGGUUUUUUGUUGCG | – | – | 22.6 | 16.1 |
| AUUUGAAUCGUAGGAUAUCGCUUAAAUUUACCACGAGAAGGACGAACAUGAGGAUCACCCAUGUAACAUGGUGAAGAUAAUUUG | – | – | 31.6 | 120 |
| ACAAAACAUGUAGGAUAUCGAUUGCGUCGCGAUCGAGAAGGACAAGAGGGUCACCCUUGUACAUGAGGAUCACCCAUGUCAUGU | – | – | 202 | 149 |
| UGGUUGUCAGGAUAUACGUUUUUUAACUUUUGUUUUAUAUUGUAGAAGGGACAUGAGGAUCACCCAUGUUACGU | – | – | 25.2 | 27.1 |
| CAGUACUGAGGAUAUACAUGAGGAUCACCCAUGUGUUCGAUACUAGUGAGGUCGAUUAGUAGAAGGCAGUACUG | – | – | 21.3 | 248 |
| AAAGAGCGAGGAUAUACAUGAGGAUCACCCAUGUAAAGAUGCAUGGUCUGAACGUCUGGUAGAAGGCGUAUGAA | – | – | 135 | 120 |
| UGGUACUAGGGAGGAUAUGGGAAGCUACAUGAGGAUCACCCAUGUUUAAGAAUGCCGAGAGGCAACUAGAAGGCCCUAGUACCU | 30.2 | 5.56 | – | – |
| AUUAUAUAGAAAGGAUAUUGAUUAUUAUUUUAACAUGAGGAUCACCCAUGUAGCCUUAUGUAUAACAAGAAGGUUCAUUUAUUA | – | – | 75.9 | 89.5 |
| AGCUACGUUUCGUAGCAGCUAGGUGAGGAUAUUCAAUUUUUCACAUGAGGAUCACCCAUGUAAAAGAAGAAGGCGCCUAGAAAG | 4.28 | 4.25 | – | – |
| CAUUAAUUGAUUAUUGUAUUUAUACAGGAUAUGUAACAUGAGGAUCACCCAUGUAUACAUGGGAAACAGAAGGGUAUAUAAAGA | – | – | 33.7 | 29.9 |
| GGAGCUCACAUCUACAUGAGGAUCACCCAUGUCAAAAGACAUGAGGAUAUGCAUCCUAAUUGGAUGCAGAAGGCAUGGAGCUCC | 946 | 57.4 | – | – |
| UGCAUGUAUGAGAAGGCUAAUUUGGACAUUAUUUAUGAUGAUGUUUAGGUUAGAGGAUAUUGGGACAUGAGGAUCACCCAUGUA | – | – | 21.5 | 18 |
| GGACGUCGCAUAAACAUGAGGAUCACCCAUGUAACUAGACAUGAGGAUAUGGAUCCUAAUUGGAUCCAGAAGGUAUGGACGUCC | 298 | 200 | – | – |
